Data set [1] has as its target prostaglandin G/H synthase 1 (Bos taurus) (UniProt O62664). The data set is described as follows: Ratio of indomethacin IC50 to compound IC50 for prostaglandin synthetase (bovine).
Data set [2] relates to Rattus norvegicus. Put plainly: Inhibition of PGF2-alpha formation in ip dosed rat serum after 1 hr by radioimmunoassay. It is filed as functional. Put shortly: (§1)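 Male rats, about 200 g, five per group, dosed at various levels ip or orally by intubation. Killed 1 h later and serum prepared. Serum extracted with ethyl acetate, extract evaporated under nitrogen, then assayed by radioimmunoassay using rabbit antibodies raised to PGF2α.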

In data set [3] the test system is Platelet. Put plainly: Inhibition of collagen-induced platelet aggregation in human platelet-rich plasma after 5 mins. It is filed as functional. The gist of the method: (§2)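 Human PRP from centrifugation (180g, 15 min, room temperature); PPP from spinning PRP at 1000g for 2 min. 1 mL PRP stirred at 1000 rpm at 37 °C in a densitometer. Compounds added in physiological saline at various concentrations and incubated 5 min. Aggregation then triggered with ADP, epinephrine hydrochloride or human mammary-gland collagen. IC50 extrapolated from % inhibition vs log concentration.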

The target in data set [4] is prostaglandin G/H synthase 1 (Bos taurus) (UniProt O62664). The data set is described as follows: Inhibition of prostaglandin synthetase (bovine) using arachidonic acid as substrate preincubated for 10 mins followed by substrate addition.
Data set [5] deals with Platelet. Put plainly: Inhibition of epinephrine hydrochloride-induced platelet aggregation in human platelet-rich plasma after 5 mins. It is filed as functional. Put shortly: as §2
The subject of data set [6] is Platelet. The data set is described as follows: Inhibition of ADP-induced platelet aggregation in human platelet-rich plasma after 5 mins. It is filed as functional. Put shortly: as §2
A short description of data set [7]: Toxicity in po dosed mouse treated for 14 days. The data set is classed as organism-based. The settings on record: in vivo.
The subject of data set [8] is Rattus norvegicus. Put plainly: Inhibition of PGF2-alpha formation in po dosed rat serum after 1 hr by radioimmunoassay. It is filed as functional. Put shortly:
as §1

For data set [9], the species on record is Rattus norvegicus. Put plainly: Toxicity in rat assessed as systemic analgesic activity. It is filed as organism-based. As to conditions: in vivo.
Data set [10] is described as follows: Toxicity in po dosed mouse. The settings on record: in vivo. The data set is classed as organism-based. Put shortly: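 Acute oral (single-dose) administration to mice; the endpoint was the LD50 in mg/kg.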
Data set [11] relates to Rattus norvegicus. Put plainly: Toxicity in po dosed rat assessed as gastric ulcer incidence after 4 hrs. The data set is classed as organism-based, Stomach. The settings on record: in vivo. Put shortly: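 Male rats fasted 18 h with water ad libitum. Dosed orally 4 h before autopsy. Stomachs opened along the lesser curvature, everted, rinsed in saline and examined for focal petechiae.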

Data set [12] concerns Mus musculus. The data set is described as follows: Inhibition of arachidonic acid-induced diarrhea in po dosed mouse treated for 1 hr prior to arachidonic acid-challenge measured after 30 mins. It is filed as functional. The gist of the method:
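Male mice, 18-20 g, given compound orally 1 h before arachidonic acid 4 mg/kg ip. Diarrhea scored 0-4 on paper towels by pellet softness and wet ring.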

The species entered for data set [13] is Rattus norvegicus. The data set is described as follows: Toxicity in rat assessed as systemic antiinflammatory activity. The data set is classed as organism-based. The settings on record: in vivo.
[14] abbreviates: Homo sapiens, Platelet, Plasma, 5 min, read-out: IC50.

Data on four molecules can be found in ChEMBL document CHEMBL3244071, “3-Phenyl-5-[2,2,2-trifluoro-1-hydroxy-1-(trifluoromethyl)ethyl]indole-2-carbonitrile, a potent inhibitor of prostaglandin synthetase and of platelet aggregation” (J Med Chem, 1979).

As a reminder, the ED50 is the dose that gives a 50% effect, or the effect in half of the subjects. A word on the IC50: it is the concentration that inhibits the measured activity by half. Broadly, the LD50 is the dose expected to kill half of the subjects tested. The low end stands for greater toxicity, the high end for lower toxicity. In the case of `N#Cc1[nH]c2ccc(C(O)(C(F)(F)F)C(F)(F)F)cc2c1-c1ccccc1`, the Ratio IC50 in [1] was found to be 2. In addition, the ED50 in data set [2] is 15 mg/kg; in data set [8] it was 28 mg/kg; in data set [11], over 250 mg/kg; in [12] it was 5 mg/kg. Further, the IC50 in data set [3] was determined as 4.2 µM; in data set [4] it was 0.5 µM; in data set [5] (setting [14]) it was 34 µM; in data set [6], 7.3 µM. The molecule further returned an LD50 at 336 h in [7] of over 1000 mg/kg. The Activity result in [9] and in data set [13] was “Non-toxic” in each case. Besides, the 50% lethal dose (LD50) in [10] was over 1000 mg/kg.
In turn, `NC(=O)c1[nH]c2ccc(C(O)(C(F)(F)F)C(F)(F)F)cc2c1-c1ccccc1` came in with an IC50 in [4] of 7 µM.
On to `COc1ccc2c(c1)c(CC(=O)O)c(C)n2C(=O)c1ccc(Cl)cc1` [INDOMETHACIN], for which the ED50 in data set [2] was under 1 mg/kg; in data set [8], under 1 mg/kg; in data set [11] it was 3 mg/kg; in data set [12], 0.8 mg/kg. Further, the IC50 in data set [3] was determined as 2.8 µM; in data set [5] (setting [14]), 3.2 µM; in [6] it was 0.1 µM.
Turning to `CC(=O)Oc1ccccc1C(=O)O` [ASPIRIN], the ED50 in [2] came to 10 mg/kg; in [8], 6.7 mg/kg; in data set [11], 49 mg/kg; in data set [12] it was 1.3 mg/kg. For the same molecule, the 50% inhibitory concentration (IC50) was determined as 31 µM in [3], 18 µM in [5] (platelet) and 25 µM in [6].
